Sampled rows, rich in hits. Any-hit rate of the full collection: about 5.6%.
aDG glyco up: increases alpha dystroglycan glycosylation | Pro5-aDG cells, alpha-DG glycosylation AlphaScreen (IIH6); 0% Pro5, 100% B10-LARGE cell signal | AID 624168 | activation, % at 10 µM | 0.22% of 360,000 active;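 active = activation of at least 8% versus controls, or a plate z-score of at least 8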;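 note: Pro5 are CHO cells carrying HIG-tagged alpha-DG that lacks glycosylation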
UPR CHOP act: apoptotic UPR (CHOP) activation. CHO-CHOP luciferase reporter, luminescence; percent of tunicamycin response over DMSO baseline. activation, % at 10 µM. 0.34% of 330,000 active;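 active = at 10 µM dose, activation of 40% or more, normalized to positive control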;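 note: 100% = tunicamycin at 10 µg/mL and 0% = DMSO alone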
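assay system = CHO CHOP reporter cells | amount = 500 CHO-CHOP cells per well | buffer or medium = F12 with 10% FBS | incubation = 16-18 h cell attachment, then 6 h compound exposure, 37 °C | detection = luminescence read with Steady-Glo | read-out = percent activation relative to tunicamycin control | controls = tunicamycin high control, DMSO low control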
UPR XBP1 act: activators of adaptive arm of unfolded protein response (XBP1); activation, % at 20 µM; 0.33% of 330,000 active; AID 463104; CHO-XBP1 luciferase reporter, IRE1-XBP1 UPR activation, luminescence; percent of tunicamycin response, DMSO as zero;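 active = versus positive control, 20 µM dose yields 30% or more activation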;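 note: 100% = tunicamycin at 10 µg/mL and 0% = DMSO only wells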
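Material: CHO cell line with stable XBP1 luciferase reporter; schedule: 16-18 h cell attachment at 37 °C, then 6 h compound exposure; signal: glow luminescence from Steady-Glo reagent; medium: serum-containing F12 medium, 10% FBS; benchmarks: tunicamycin 10 µg/mL and vehicle-only wells; read-out: percent activation relative to tunicamycin reference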
NR3A LBD binder: NR3A (human) ligand-binding domain modulation; NR3A LBD differential scanning fluorimetry, Tm shift; 0% = protein alone, 100% = glycine-bound protein; Tm shift relative to glycine control, % at 25 µM; 2.5% of 340,000 active;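 active = melting temperature shift of at least 10% of the positive control shift, at one fixed dose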
MPTP inh: permeability transition pore inhibition. isolated mouse mitochondria, Ca2+ swelling absorbance, 30 min. inhibition, % at 10 µM. 1.4% of 360,000 active. AID 602449;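 active = inhibition of 50% or more, scaled per plate between neutral and stimulator controls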;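 note: 0% = DMSO wells given calcium and 100% = 1 mM EGTA wells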
CHOP inhibitor: blocks CHOP induction under ER stress; CHO-K1 CHOP-promoter luciferase, tunicamycin-induced, 15-18 h; 3.8% of 220,000 active; AID 2732; inhibition, % at 10 µM;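 active = compounds that reduced the stress-induced luciferase reporter signal by more than about 70% of percent inhibition, limit read from the data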;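 note: 0% = tunicamycin plus vehicle and 100% = wells without tunicamycin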
Rh123 counter: membrane potential counter-screen of mitochondrial pore inhibitors. shares compounds with MPTP inh. isolated mitochondria, Rhodamine 123 fluorescence. inhibition, % at 10 µM. 78% of 5,000 active; in the data active = inhibition above about 22%;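 note: 0% = DMSO vehicle and 100% = positive control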
MPTP swell DR: dose response confirmation of mitochondrial permeability transition pore inhibitors | 58% of 780 active | isolated mitochondria swelling, absorbance | IC50, µM | shares compounds with MPTP inh; in the data active = IC50 below about 20 µM
MPTP cs DR: active in counter-screen for permeability transition pore inhibitors. shares compounds with MPTP inh. isolated mitochondria counterscreen, fluorescence read-out. IC50, µM. 49% of 780 active. AID 651564; in the data active = IC50 below about 80 µM
Starred values were filed as active, the others as inactive; i = inactive; . = no result given; ! = a repeat was not active.

SMILES | aDG glyco up | UPR CHOP act | UPR XBP1 act | NR3A LBD binder | MPTP inh | CHOP inhibitor | Rh123 counter | others
CCN(CC)S(=O)(=O)c1cccc(NC(=O)CNc2cccc(S(=O)(=O)N3CCOCC3)c2)c1 | 1 | 4 | 0 | -2 | 72* | . | 97*
Cc1cccc(C(=O)N2N=C(c3ccc(NS(C)(=O)=O)cc3)CC2c2cccs2)c1 (stereo unspecified) | 0 | 1 | -5 | -1 | 0 | . | .
CCN(CC)CCOc1ccc(/C(=C(\Cl)c2ccccc2)c2ccccc2)cc1 | 1 | 4 | 2 | 0 | 104* | . | -13
CCn1c(-c2nn(-c3ccc(C)cc3)ccc2=O)n[nH]c1=S | 0 | 1 | 1 | 0 | -1 | 13 | .
O=C(CN1c2ccccc2Sc2ccccc21)NNC(=O)Nc1ccc(Cl)c(Cl)c1 | 0 | 1 | -3 | 16* | 52* | 20 | 22*
CN(Cc1ccco1)c1ncnc2ccc(-c3ccc4c(ccn4C)c3)cc12 | 0 | -1 | 17 | -7 | 1 | . | .
CCOc1ccc(-n2c(C)cc(/C=C3/C(=N)N4C(=NC3=O)SN=C4S(C)(=O)=O)c2C)cc1 | 0 | -2 | 0 | -1 | 76* | 22 | 28*
Cc1c(Cl)cccc1NCC(=O)Nc1ccc(Cl)cc1F | 0 | 0 | -1 | 8 | 57* | 54 | 57*
O=C(CCl)N1c2ccccc2SCC1c1ccccc1 (stereo unspecified) | 0 | -7 | -14 | 0 | 1 | . | .
Fc1ccc2nc(Nc3nc4c(F)cccc4s3)sc2c1 | 0 | 7 | 6 | 23* | 96* | 66 | 46*
Cc1ccc(CNC(=O)C2(S(=O)(=O)c3ccccc3)CC=CC2)cc1 | 1 | 5 | 3 | -2 | -1 | . | .
COc1ccc(CCNC(=O)CN2CCN(c3ccccc3Cl)CC2)cc1 | 0 | 6 | -3 | 3 | -2 | 19 | .
Cc1ccc(-c2nn(-c3ccccc3)cc2CSC(=N)N)cc1 | 1 | 3 | 1 | -3 | 99* | 60 | -25 | MPTP swell DR=5.5*;MPTP cs DR=41*
COc1ccccc1N=c1scc(-c2ccc3c(c2)NC(=O)CO3)n1CC1CCCO1 (stereo unspecified) | 0 | -3 | 2 | 2 | 64* | 49 | 12 | MPTP swell DR=i;MPTP cs DR=41*
CCOC(=O)c1sc(=S)n(C)c1NC(=O)c1cccc(Br)c1 | 0 | -1 | -1 | -1 | 51* | 16 | 76*
COc1ccc([N+](=O)[O-])cc1NC(=S)NC(NC(=O)Cc1ccc(OC)c(OC)c1)C(Cl)(Cl)Cl (stereo unspecified) | 0 | -2 | -2 | 7 | 66* | -6 | 51*
Cc1ccc(NC(=O)COc2ccccc2CNC(C)(C)CC(C)(C)C)cc1 | 2 | 1 | 0 | -1 | 50* | 74* | 34*
CC1C(C)C(O)(c2ccccc2)CCN1C (stereo unspecified) | 0 | 2 | 2 | -2 | -1 | -15 | .
COc1cc(OC)cc(C(=O)N2CCN(C3CCC(C)CC3)CC2)c1 (stereo unspecified) | 0 | . | . | -1 | 1 | . | .
Cc1ccc(S(=O)(=O)Nc2ccc(O)c3ccccc23)c(C)c1 | 2 | . | . | -3 | 1 | . | .
Cc1nc(Nc2ccc(S(=O)(=O)N3CCCCC3C)cc2)c2nnn(Cc3ccccc3)c2n1 (stereo unspecified) | 2 | 5 | 3 | -2 | 68* | 74* | 14 | MPTP swell DR=i;MPTP cs DR=>80
Cc1cc(OCC(=O)Nc2ccc(CN3CCOCC3)cc2)c2c(C)c(C)c(=O)oc2c1 | 0 | 0 | -6 | -3 | -1 | . | .
NS(=O)(=O)c1ccc(NC(=S)NC(=O)c2ccc(Br)o2)cc1 | 0 | 0 | 5 | 5 | 0 | -10 | .
CC(Oc1ccc(Br)cc1)C(=O)Nc1ccc(N2CCOCC2)cc1N1CCOCC1 (stereo unspecified) | 0 | 1 | -5 | 0 | 0 | . | .
COc1ccc(COCC(O)CN2CCC(CN3C(=O)c4cccc5cccc(c45)C3=O)CC2)cc1OC (stereo unspecified) | 2 | 1 | -1 | -2 | 90* | 33 | 18 | MPTP swell DR=6.3*;MPTP cs DR=46*
SMILES | aDG glyco up | UPR CHOP act | UPR XBP1 act | NR3A LBD binder | MPTP inh | CHOP inhibitor | Rh123 counter | others
CCn1c(CNC(=O)COc2ccc(C(C)C)cc2)nnc1SCC(=O)Nc1ccccc1C(C)C | 1 | 3 | -3 | 1 | 53* | 62 | 57*
Cc1ccc(NC(=O)Nc2cccc([N+](=O)[O-])c2)cc1F | 0 | 9 | 9 | 34* | 105* | 64 | 70*
CC(=O)Nc1ccc(-c2csc(Nc3ncccn3)n2)cc1 | 0 | 5 | 0 | 4 | 2 | -15 | .
COc1ccc2nc3cc(Cl)ccc3c(Nc3cc(CN4CCCC4)c(O)c(CN4CCCC4)c3)c2n1 | 0 | 2 | -7 | . | 72* | . | -26
CCN1/C(=C/C=C/C=C/C=C/c2sc3ccccc3[n+]2CC)Sc2ccccc21 | 3 | 21 | 0 | -1 | 1 | . | .
O=C(OCc1cc(=O)n2ccsc2n1)c1ccc(OC(F)F)cc1 | 0 | 3 | 1 | 2 | -2 | . | .
CC(C)C(N)c1csc(NC(=O)Nc2ccc(OC(F)(F)F)cc2)n1 (stereo unspecified) | 2 | . | . | . | 70* | . | 88*
OC[C@H]1O[C@@H](n2cnc3c(Nc4ccccc4)ncnc32)C(O)[C@H]1O (stereo partly specified) | . | . | . | . | . | 3 | .
CCc1ccccc1NC(=O)c1ccc(CN2CCC(Cc3ccccc3)CC2)cc1 | 2 | 2 | -5 | 1 | 57* | 63 | -14
Oc1ccc(Br)cc1CNc1ccccn1 | 0 | 3 | 2 | 0 | 2 | 13 | .
CS(=O)(=O)Nc1ccccc1C(=O)Nc1cc(Cl)cc(Cl)c1 | 0 | 1 | 2 | 9 | 97* | 37 | 83*
CCC(C)Sc1cc(-c2nc3ccc(C)cn3c2NCc2ccccc2)ccc1OC (stereo unspecified) | 0 | . | . | -30 | 54*! | . | 105*
COc1ccccc1NC(=O)COc1ccc(/C=N/NC(=O)c2cccnc2)cc1 | 0 | 0 | -2 | -9 | 1 | . | .
O=C(O)CCn1c(SCCOc2ccccc2)nc2ccccc21 | 0 | 2 | -4 | 1 | -1 | . | .
O=S(=O)(Nc1ncnc2scc(-c3ccc(F)cc3)c12)c1cc(F)ccc1F | 0 | -1 | -1 | 1 | 57* | 19 | 75*
Cc1ccc(/C=N/NS(=O)(=O)c2ccc([N+](=O)[O-])cc2)o1 | 0 | 0 | -1 | 0 | 1 | 18 | .
